Data reported in ChEMBL document CHEMBL4371006, “Discovery of N-[4-(Quinolin-4-yloxy)phenyl]benzenesulfonamides as Novel AXL Kinase Inhibitors” (J Med Chem, 2018).

Tests used:
[1] = target: Non-receptor tyrosine-protein kinase TNK1 (Homo sapiens, UniProt Q13470); assay: Binding affinity to TNK1 in SILAC-labeled human MDA-MB-231 cells lysate by mass spectrometry based kinAffinity assay; assay type: subcellular
In short: (§1)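 MDA-MB-231 lysate applied to KinAffinity matrix of immobilized broadband kinase inhibitors at graded densities to obtain BC50 per target. Competition then run with increasing free compound to give CC50; Kd derived by Cheng-Prusoff. Two competition experiments in parallel to check equilibrium, one with lysate pre-incubated with compound before adding matrix. Quantitation by mass spectrometry.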

[2] = target: Serine/threonine-protein kinase PLK4 (Homo sapiens, UniProt O00444); assay: Binding affinity to PLK4 in SILAC-labeled human MDA-MB-231 cells lysate by mass spectrometry based kinAffinity assay; assay type: subcellular; in short: as §1
Chain of Serine/threonine-protein kinase PLK4 (O00444 whole entry): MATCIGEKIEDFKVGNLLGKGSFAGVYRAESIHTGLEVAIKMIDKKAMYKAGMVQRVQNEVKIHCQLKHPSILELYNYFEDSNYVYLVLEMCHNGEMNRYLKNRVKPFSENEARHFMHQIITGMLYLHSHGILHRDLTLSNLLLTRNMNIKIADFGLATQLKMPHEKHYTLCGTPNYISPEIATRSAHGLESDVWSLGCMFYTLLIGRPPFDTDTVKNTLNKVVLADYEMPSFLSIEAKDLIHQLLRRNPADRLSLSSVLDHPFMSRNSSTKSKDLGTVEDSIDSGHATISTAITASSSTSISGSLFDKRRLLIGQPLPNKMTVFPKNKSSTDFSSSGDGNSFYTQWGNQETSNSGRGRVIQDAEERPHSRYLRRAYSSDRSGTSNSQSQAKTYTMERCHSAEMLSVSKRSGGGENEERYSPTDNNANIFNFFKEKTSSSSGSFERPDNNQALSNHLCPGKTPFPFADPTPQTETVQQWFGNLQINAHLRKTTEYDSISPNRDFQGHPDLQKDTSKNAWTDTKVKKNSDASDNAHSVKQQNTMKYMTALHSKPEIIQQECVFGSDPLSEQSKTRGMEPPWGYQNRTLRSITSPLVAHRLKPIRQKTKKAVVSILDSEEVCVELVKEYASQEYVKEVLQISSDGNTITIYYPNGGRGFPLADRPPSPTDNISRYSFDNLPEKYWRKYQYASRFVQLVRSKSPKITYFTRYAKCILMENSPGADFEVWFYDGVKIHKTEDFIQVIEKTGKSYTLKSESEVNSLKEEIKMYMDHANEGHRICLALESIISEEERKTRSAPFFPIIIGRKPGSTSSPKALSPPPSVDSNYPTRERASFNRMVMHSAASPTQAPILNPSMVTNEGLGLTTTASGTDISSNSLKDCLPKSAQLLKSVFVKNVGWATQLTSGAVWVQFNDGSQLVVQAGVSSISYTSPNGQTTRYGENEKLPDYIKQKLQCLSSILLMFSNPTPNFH

[3] = target: Epidermal growth factor receptor (Homo sapiens, UniProt P00533); assay: Binding affinity to EGFR in SILAC-labeled human MDA-MB-231 cells lysate by mass spectrometry based kinAffinity assay; assay type: subcellular
Chain of Epidermal growth factor receptor (P00533 whole entry): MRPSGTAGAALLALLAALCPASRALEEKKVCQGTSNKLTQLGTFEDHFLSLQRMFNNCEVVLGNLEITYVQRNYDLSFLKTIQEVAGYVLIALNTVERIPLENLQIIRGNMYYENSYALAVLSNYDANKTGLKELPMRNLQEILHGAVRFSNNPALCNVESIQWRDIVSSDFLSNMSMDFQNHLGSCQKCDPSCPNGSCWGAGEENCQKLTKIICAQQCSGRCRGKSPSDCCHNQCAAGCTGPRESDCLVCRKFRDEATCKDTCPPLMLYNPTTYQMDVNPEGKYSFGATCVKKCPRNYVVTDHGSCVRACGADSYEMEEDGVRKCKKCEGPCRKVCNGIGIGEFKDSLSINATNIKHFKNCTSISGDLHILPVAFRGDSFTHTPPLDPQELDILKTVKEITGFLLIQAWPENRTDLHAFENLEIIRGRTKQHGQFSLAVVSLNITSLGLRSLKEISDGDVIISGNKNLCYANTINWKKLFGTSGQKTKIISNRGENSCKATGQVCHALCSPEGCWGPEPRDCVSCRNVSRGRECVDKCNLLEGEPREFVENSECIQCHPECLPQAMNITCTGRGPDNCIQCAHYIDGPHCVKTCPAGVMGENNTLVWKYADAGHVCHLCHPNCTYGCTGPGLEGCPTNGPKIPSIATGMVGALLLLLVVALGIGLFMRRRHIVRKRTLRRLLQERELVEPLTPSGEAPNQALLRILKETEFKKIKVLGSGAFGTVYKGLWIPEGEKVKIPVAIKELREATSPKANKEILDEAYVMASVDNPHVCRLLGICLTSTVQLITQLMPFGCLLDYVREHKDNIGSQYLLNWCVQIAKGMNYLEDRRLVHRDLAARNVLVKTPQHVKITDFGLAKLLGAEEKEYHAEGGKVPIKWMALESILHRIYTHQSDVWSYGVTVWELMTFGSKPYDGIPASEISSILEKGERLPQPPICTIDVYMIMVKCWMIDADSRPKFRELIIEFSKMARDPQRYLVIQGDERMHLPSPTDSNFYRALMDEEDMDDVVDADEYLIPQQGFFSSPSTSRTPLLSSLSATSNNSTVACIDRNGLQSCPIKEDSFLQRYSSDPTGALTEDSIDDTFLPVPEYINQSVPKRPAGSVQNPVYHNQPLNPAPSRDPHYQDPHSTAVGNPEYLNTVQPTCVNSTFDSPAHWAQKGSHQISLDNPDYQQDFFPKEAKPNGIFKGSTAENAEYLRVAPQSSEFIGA
In short: (§2)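 Chemical proteomics: MDA-MB-231 lysate bound to matrix of immobilized broad kinase inhibitors at several densities (BC50), then competed with increasing free compound (CC50); proteins quantified by mass spectrometry, Kd via Cheng-Prusoff. Two competition formats run in parallel to check equilibrium.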

[4] = target: LIM domain kinase 1 (Homo sapiens, UniProt P53667); assay: Binding affinity to LIMK1 in SILAC-labeled human MDA-MB-231 cells lysate by mass spectrometry based kinAffinity assay; assay type: subcellular; in short: as §2
[5] = target: Proto-oncogene tyrosine-protein kinase Src (Homo sapiens, UniProt P12931); assay: Binding affinity to SRC in SILAC-labeled human MDA-MB-231 cells lysate by mass spectrometry based kinAffinity assay; assay type: subcellular; in short: as §1
Chain of Proto-oncogene tyrosine-protein kinase Src (P12931 2-536 limits assumed): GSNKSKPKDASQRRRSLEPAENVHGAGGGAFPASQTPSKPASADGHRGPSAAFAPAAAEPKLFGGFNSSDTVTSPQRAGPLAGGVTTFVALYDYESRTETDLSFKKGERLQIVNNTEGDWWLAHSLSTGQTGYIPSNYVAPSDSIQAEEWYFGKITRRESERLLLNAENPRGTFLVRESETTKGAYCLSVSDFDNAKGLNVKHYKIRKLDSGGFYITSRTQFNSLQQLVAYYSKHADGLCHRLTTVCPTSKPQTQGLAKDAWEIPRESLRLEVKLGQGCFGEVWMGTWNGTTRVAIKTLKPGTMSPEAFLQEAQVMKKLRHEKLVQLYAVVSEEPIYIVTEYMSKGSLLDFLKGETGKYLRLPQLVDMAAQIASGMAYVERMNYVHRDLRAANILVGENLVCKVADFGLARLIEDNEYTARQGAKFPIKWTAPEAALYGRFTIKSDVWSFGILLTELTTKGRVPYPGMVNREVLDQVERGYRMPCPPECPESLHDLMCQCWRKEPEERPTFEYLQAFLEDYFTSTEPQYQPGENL

[6] = target: Tyrosine-protein kinase CSK (Homo sapiens, UniProt P41240); assay: Binding affinity to CSK in SILAC-labeled human MDA-MB-231 cells lysate by mass spectrometry based kinAffinity assay; assay type: subcellular; in short: as §2
[7] = target: 5'-AMP-activated protein kinase catalytic subunit alpha-1 (Homo sapiens, UniProt Q13131); assay: Binding affinity to PRKAA1 in SILAC-labeled human MDA-MB-231 cells lysate by mass spectrometry based kinAffinity assay; assay type: subcellular; in short: as §1
Chain of 5'-AMP-activated protein kinase catalytic subunit alpha-1 (Q13131 whole entry): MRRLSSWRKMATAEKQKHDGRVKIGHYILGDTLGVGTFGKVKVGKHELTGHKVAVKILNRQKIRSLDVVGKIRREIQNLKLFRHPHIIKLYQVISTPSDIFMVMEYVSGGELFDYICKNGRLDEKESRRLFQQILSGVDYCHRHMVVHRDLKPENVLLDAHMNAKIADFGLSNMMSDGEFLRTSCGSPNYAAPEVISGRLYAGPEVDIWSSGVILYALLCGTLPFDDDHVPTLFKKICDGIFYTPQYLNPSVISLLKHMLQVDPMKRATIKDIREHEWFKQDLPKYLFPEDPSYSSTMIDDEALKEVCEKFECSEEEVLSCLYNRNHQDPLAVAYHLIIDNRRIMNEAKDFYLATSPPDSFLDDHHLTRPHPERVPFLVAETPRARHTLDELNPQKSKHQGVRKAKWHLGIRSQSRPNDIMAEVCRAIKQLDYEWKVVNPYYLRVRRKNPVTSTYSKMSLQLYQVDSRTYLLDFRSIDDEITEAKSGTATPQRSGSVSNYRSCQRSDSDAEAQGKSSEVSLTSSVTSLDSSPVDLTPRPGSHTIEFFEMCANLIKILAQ

[8] = target: Mitogen-activated protein kinase kinase kinase 20 (Homo sapiens, UniProt Q9NYL2); assay: Binding affinity to ZAK in SILAC-labeled human MDA-MB-231 cells lysate by mass spectrometry based kinAffinity assay; assay type: subcellular; in short: as §1
[9] = target: Serine/threonine-protein kinase/endoribonuclease IRE1 (Homo sapiens, UniProt O75460); assay: Binding affinity to IRE1 in SILAC-labeled human MDA-MB-231 cells lysate by mass spectrometry based kinAffinity assay; assay type: subcellular; in short: as §2
[10] = target: 5'-AMP-activated protein kinase subunit gamma-1 (Homo sapiens, UniProt P54619); assay: Binding affinity to PRKAG1 in SILAC-labeled human MDA-MB-231 cells lysate by mass spectrometry based kinAffinity assay; assay type: subcellular; in short: as §1
[11] = target: Aurora kinase A (Homo sapiens, UniProt O14965); assay: Binding affinity to AURKA in SILAC-labeled human MDA-MB-231 cells lysate by mass spectrometry based kinAffinity assay; assay type: subcellular; in short: as §2
[12] = target: 5'-AMP-activated protein kinase subunit beta-2 (Homo sapiens, UniProt O43741); assay: Binding affinity to PRKAB2 in SILAC-labeled human MDA-MB-231 cells lysate by mass spectrometry based kinAffinity assay; assay type: subcellular; in short: as §1
[13] = target: TGF-beta receptor type-2 (Homo sapiens, UniProt P37173); assay: Binding affinity to TGFBR2 in SILAC-labeled human MDA-MB-231 cells lysate by mass spectrometry based kinAffinity assay; assay type: subcellular; in short: as §1
[14] = target: Cyclin-G-associated kinase (Homo sapiens, UniProt O14976); assay: Binding affinity to GAK in SILAC-labeled human MDA-MB-231 cells lysate by mass spectrometry based kinAffinity assay; assay type: subcellular; in short: as §2
Chain of Cyclin-G-associated kinase (O14976 whole entry): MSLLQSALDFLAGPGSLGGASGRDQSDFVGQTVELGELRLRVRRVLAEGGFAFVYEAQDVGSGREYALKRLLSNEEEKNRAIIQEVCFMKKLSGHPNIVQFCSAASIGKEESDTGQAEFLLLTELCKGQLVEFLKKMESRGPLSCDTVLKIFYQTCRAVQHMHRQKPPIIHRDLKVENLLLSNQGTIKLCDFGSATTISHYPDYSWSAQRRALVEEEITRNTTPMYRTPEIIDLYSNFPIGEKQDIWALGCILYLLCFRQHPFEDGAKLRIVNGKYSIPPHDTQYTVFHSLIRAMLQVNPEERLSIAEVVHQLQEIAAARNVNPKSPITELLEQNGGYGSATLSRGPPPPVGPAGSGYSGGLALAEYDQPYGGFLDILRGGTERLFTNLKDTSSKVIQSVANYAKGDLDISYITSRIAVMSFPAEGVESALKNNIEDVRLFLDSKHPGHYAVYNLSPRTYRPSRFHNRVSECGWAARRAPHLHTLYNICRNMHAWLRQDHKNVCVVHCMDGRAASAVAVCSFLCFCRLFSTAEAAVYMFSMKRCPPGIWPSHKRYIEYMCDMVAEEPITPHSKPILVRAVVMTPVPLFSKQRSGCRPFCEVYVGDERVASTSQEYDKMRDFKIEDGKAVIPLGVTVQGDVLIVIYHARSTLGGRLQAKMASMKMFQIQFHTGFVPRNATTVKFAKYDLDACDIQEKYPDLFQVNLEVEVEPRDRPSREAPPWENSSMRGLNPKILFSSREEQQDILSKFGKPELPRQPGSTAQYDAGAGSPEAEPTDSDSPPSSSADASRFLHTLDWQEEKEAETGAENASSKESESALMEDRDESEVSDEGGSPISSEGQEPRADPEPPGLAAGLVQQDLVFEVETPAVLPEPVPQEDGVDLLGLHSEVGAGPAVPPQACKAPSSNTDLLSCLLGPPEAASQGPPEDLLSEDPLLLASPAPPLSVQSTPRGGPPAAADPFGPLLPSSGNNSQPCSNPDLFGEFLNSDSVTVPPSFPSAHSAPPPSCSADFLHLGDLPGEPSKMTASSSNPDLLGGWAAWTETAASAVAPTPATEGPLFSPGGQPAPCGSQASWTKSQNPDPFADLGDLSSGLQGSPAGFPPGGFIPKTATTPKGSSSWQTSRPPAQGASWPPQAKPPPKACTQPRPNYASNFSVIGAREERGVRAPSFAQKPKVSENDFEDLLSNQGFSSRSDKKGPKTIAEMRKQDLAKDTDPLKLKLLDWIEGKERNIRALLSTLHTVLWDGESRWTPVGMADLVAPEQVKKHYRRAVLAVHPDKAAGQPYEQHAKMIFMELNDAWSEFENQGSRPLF

[15] = target: Serine/threonine-protein kinase ULK3 (Homo sapiens, UniProt Q6PHR2); assay: Binding affinity to ULK3 in SILAC-labeled human MDA-MB-231 cells lysate by mass spectrometry based kinAffinity assay; assay type: subcellular; in short: as §1
[16] = target: Ribosomal protein S6 kinase alpha-1 (Homo sapiens, UniProt Q15418); assay: Binding affinity to RPS6KA1 in SILAC-labeled human MDA-MB-231 cells lysate by mass spectrometry based kinAffinity assay; assay type: subcellular; in short: as §1
[17] = target: Serine/threonine-protein kinase 10 (Homo sapiens, UniProt O94804); assay: Binding affinity to LOK in SILAC-labeled human MDA-MB-231 cells lysate by mass spectrometry based kinAffinity assay; assay type: subcellular; in short: as §2
[18] = target: MAP/microtubule affinity-regulating kinase 3 (Homo sapiens, UniProt P27448); assay: Binding affinity to MARK3 in SILAC-labeled human MDA-MB-231 cells lysate by mass spectrometry based kinAffinity assay; assay type: subcellular; in short: as §2
[19] = target: Serine/threonine-protein kinase Nek1 (Homo sapiens, UniProt Q96PY6); assay: Binding affinity to NEK1 in SILAC-labeled human MDA-MB-231 cells lysate by mass spectrometry based kinAffinity assay; assay type: subcellular; in short: as §1
[20] = target: Serine/threonine-protein kinase 3 (Homo sapiens, UniProt Q13188); assay: Binding affinity to MST2 in SILAC-labeled human MDA-MB-231 cells lysate by mass spectrometry based kinAffinity assay; assay type: subcellular; in short: as §1
Chain of Serine/threonine-protein kinase 3 (Q13188 whole entry): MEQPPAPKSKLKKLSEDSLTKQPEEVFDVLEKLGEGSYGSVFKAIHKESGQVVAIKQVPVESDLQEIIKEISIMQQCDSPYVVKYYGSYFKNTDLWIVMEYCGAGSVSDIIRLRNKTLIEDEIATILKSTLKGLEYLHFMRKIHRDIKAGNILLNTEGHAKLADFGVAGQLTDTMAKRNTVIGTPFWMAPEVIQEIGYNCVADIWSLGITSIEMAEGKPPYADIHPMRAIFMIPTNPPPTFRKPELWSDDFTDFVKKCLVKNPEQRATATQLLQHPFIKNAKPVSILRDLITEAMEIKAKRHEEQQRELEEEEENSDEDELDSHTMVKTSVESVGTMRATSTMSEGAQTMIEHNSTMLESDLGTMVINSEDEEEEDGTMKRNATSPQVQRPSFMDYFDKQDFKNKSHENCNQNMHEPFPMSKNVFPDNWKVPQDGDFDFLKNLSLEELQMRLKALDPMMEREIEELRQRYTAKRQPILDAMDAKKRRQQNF

[21] = Efflux ratio of apparent permeability from basolateral to apical side over apical to basolateral side in human Caco2 cells at 10 uM after 2 hrs by LC-MS/MS analysis; assay type: ADME, cell-based; conditions: Caco-2
In short: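 Caco-2 monolayers differentiated 3 weeks, integrity checked by Lucifer yellow transport. Compound at 10 µM for 2 h; apical transport buffer (glucose, 10 mM HEPES, HBSS, pH 6.5, 100 µM Lucifer yellow), basolateral buffer pH 7.4. Papp = (dQ/dt)/C0A; efflux ratio = Papp(B→A)/Papp(A→B).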

[22] = Intrinsic clearance in mouse liver microsomes at 5 uM after 60 mins in presence of NADPH by LC-MS/MS analysis; assay type: ADME, Microsome; conditions: read-out: CLH
In short: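 Compound at 5 µM with 1 mg/mL human or mouse liver microsomes plus an NADPH-regenerating system, in 100 mM potassium phosphate at 37°C. Reactions were stopped with acetonitrile at sampling times. Percent remaining versus time 0 was measured by HPLC, in duplicate.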

[23] = Stability in human plasma assessed as parent compound remaining; assay type: ADME, cell-free
[24] = Stability in mouse plasma assessed as parent compound remaining; assay type: ADME, cell-free
[25] = Protein binding in mouse plasma; assay type: ADME, cell-free; conditions: read-out: PPB (converted)
[26] = AUC (0 to tz) in mouse at 1 to 2 mg/kg, iv by LC/MS/MS analysis; assay type: ADME, organism-based; conditions: in vivo
In short: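 Male ICR mice (27 ± 5 g, n = 3) dosed iv via tail vein at 2 or 1 mg/kg in 30% PEG400/5% ethanol in water. Jugular blood (0.3 mL, heparin) sampled at set times over 24 h or more; plasma separated, acetonitrile-precipitated, drug quantified by LC/MS/MS; parameters from noncompartmental-type software estimation.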

[27] = Initial plasma concentration in mouse at 1 to 2 mg/kg, iv by LC/MS/MS analysis; assay type: ADME, organism-based
In short: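 Male ICR mice (n = 3) dosed iv via the tail vein at 2 or 1 mg/kg in 30% PEG400 and 5% ethanol in water. Jugular blood was collected into heparin and the plasma separated. Plasma levels were measured by LC/MS/MS after acetonitrile precipitation, and parameters were derived by noncompartmental software.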

| Kd(free) [1] [nM] | Kd(free) [2] [nM] | Kd(free) [3] [nM] | Kd(free) [4] [nM] | Kd(free) [5] [nM] | Kd(free) [6] [nM] | Kd(free) [7] [nM] | Kd(free) [8] [nM] | Kd(free) [9] [nM] | Kd(free) [10] [nM] | Kd(free) [11] [nM] | Kd(free) [12] [nM] | Kd(free) [13] [nM] | Kd(free) [14] [nM] | Kd(free) [15] [nM] | Kd(free) [16] [nM] | Kd(free) [17] [nM] | Kd(free) [18] [nM] | Kd(free) [19] [nM] | Kd(free) [20] [nM] | SMILES | further results |
| --- | --- | --- | --- | --- | --- | --- | --- | --- | --- | --- | --- | --- | --- | --- | --- | --- | --- | --- | --- | --- | --- |
| 14 | 48 | 16 | 93 | 96 | 30 | 786 | 3210 | 243 | 1871 | 146 | 1907 | 7385 | 4166 | > 2513 | 5474 | 3039 | 5622 | 5043 | 5223 | COc1cc2c(Oc3ccc(NS(=O)(=O)c4c(F)cccc4F)cc3F)ccnc2cc1OCCCN1CCN(C)CC1 | – |
| – | – | – | – | – | – | – | – | – | – | – | – | – | – | – | – | – | – | – | – | COc1cc2c(Oc3ccc(NS(=O)(=O)c4cc(F)ccc4F)cc3F)ccnc2cc1OCCCN1CCCC(C)C1 (centres undefined) | efflux ratio at 2 h, 10 µM [21]: 6.6; microsomal CLint at 5 µM [22]: 19.1 µL/min/mg; Stability [23]: 99.1%; Stability [24]: 98.8%; fraction unbound [25]: 0.041; AUC [26]: 669 ng·h/mL; C0 [27]: 216 ng/mL |
| 24 | 53 | 122 | 130 | 254 | 270 | 616 | 1180 | 723 | 825 | 847 | 969 | 1860 | 2448 | > 2514 | 3152 | 3780 | 3854 | 5146 | > 6454 | COc1cc2c(Oc3ccc(NS(=O)(=O)c4cc(F)ccc4F)cc3F)ccnc2cc1OCCCN1CCN(C)CC1 | efflux ratio at 2 h, 10 µM [21]: 2.3; microsomal CLint at 5 µM [22]: 143 µL/min/mg; Stability [23]: 96.3%; Stability [24]: 108%; fraction unbound [25]: 0.028; AUC [26]: 1430 ng·h/mL; C0 [27]: 310 ng/mL |
